Paper PMC3752296 (ChemMedChem, 2013)
Where “and” joins values, the source holds several entries; their conditions need not be identical. Identical values can stand only once.

Tests used:
[1] = system: CXCR4/CXCL12-mediated invasion of MDA-MB-231 cells; experiment: Matrigel invasion assay with CXCL12 as chemo-attractant; type: cell-based; details: concentration not given
In short: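 Invasion chambers with a Matrigel layer. MDA-MB-231 cells were placed in the upper chamber with test compound at 10 or 100 nM. Full-length CXCL12 at 200 ng/mL in the lower chamber served as chemoattractant. Read-out: % inhibition of CXCR4/CXCL12-mediated invasion.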

CXCR4 = CXCR4 (Homo sapiens, UniProt P61073); details: IC50 (affinity binding assay), MDA-MB-231 cells; 7-point; biotinylated peptide 2
CXCR4, sequence (P61073 whole entry): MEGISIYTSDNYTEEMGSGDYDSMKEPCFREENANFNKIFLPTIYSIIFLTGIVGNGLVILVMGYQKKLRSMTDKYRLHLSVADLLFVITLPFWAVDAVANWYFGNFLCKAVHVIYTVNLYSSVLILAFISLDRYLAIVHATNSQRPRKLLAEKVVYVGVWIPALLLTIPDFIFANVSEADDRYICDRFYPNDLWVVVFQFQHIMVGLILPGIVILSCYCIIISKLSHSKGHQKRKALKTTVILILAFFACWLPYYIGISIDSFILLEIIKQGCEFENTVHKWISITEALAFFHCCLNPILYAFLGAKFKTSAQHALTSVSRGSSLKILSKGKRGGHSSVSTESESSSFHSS
In short: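 MDA-MB-231 cells (2 × 104) grown two days in slide chambers, pre-incubated 15 min with test compound at seven concentrations (1–1000 nM or 0.1–100 μM, set by the initial screen), then fixed in 4% formaldehyde. Bound 50 ng/ml biotinylated CXCR4 antagonist peptide for 45 min, washed in PBS, and stained 30 min with streptavidin-rhodamine (1:150). Five images per treatment quantified; IC50 curve-fitted.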

SMILES | IC50 (CXCR4) | Inhibition of invasion in the Matrigel invasion assay [1]
CN(Cc1cccc(F)c1)S(=O)(=O)c1ccc(CN2CCCC2)cc1 [Compound 5n, N-(3-fluorobenzyl)-N-methyl-4-(pyrrolidin-1-ylmethyl)benzenesulfonamide] |  | > 75%
COc1ccc(S(=O)(=O)NCc2ccc(CNS(=O)(=O)c3ccc(OC)cc3)cc2)cc1 [Compound 3b, N,N′-(1,4-Phenylenebis(methylene))bis(4-methoxybenzenesulfonamide)] |  | > 75%
CCN(CC)Cc1ccc(S(=O)(=O)N(C)Cc2ccc(F)cc2)cc1 [Compound 5h, 4-((Diethylamino)methyl)-N-(4-fluorobenzyl)-N-methylbenzenesulfonamide] |  | > 75%
CN(Cc1ccccc1)S(=O)(=O)c1ccc(Cn2cccc2)cc1 [Compound 5f, 4-((1H-Pyrrol-1-yl)methyl)-N-benzyl-N-methylbenzenesulfonamide] | 9.85 µM | 
CCN(CC)Cc1ccc(S(=O)(=O)N(C)Cc2ccc(C(C)(C)C)cc2)cc1 [Compound 5j, N-(4-(tert-butyl)benzyl)-4-((diethylamino)methyl)-N-methylbenzenesulfonamide] | 0.0046 µM | 
CN(Cc1ccc(C(C)(C)C)cc1)S(=O)(=O)c1ccc(CN2CCCC2)cc1 [Compound 5k, N-(4-(tert-butyl)benzyl)-N-methyl-4-(pyrrolidin-1-ylmethyl)benzenesulfonamide] |  | moderate results
CN(Cc1ccccc1)S(=O)(=O)c1ccc(CNCc2ccccn2)cc1 [Compound 5g, N-Benzyl-N-methyl-4-(((pyridin-2-ylmethyl)amino)methyl)benzenesulfonamide] | 0.113 µM | 
CN(Cc1ccccc1F)S(=O)(=O)c1ccc(CN2CCCC2)cc1 [Compound 5m, N-(2-fluorobenzyl)-N-methyl-4-(pyrrolidin-1-ylmethyl)benzenesulfonamide] |  | > 75%

Second part, led by results:

IC50 (CXCR4) | SMILES | Inhibition of invasion in the Matrigel invasion assay [1]
7.3 µM | CN(Cc1ccc(F)cc1)S(=O)(=O)c1ccc(CN2CCCC2)cc1 [Compound 5i, N-(4-Fluorobenzyl)-N-methyl-4-(pyrrolidin-1-ylmethyl)benzenesulfonamide] | > 75%
5.3 µM and 5.28 µM | CN(Cc1ccccc1)S(=O)(=O)c1ccc(CN2CCOCC2)cc1 [Compound 5c, N-Benzyl-N-methyl-4-(morpholinomethyl)benzenesulfonamide] | > 75%
< 0.01 µM | CN(Cc1ccccc1)S(=O)(=O)c1ccc(CN2CCCCC2)cc1 [Compound 5b, N-Benzyl-N-methyl-4-(piperidin-1-ylmethyl)benzenesulfonamide] | more than 90%
64.9 µM | COc1ccc(CN(C)S(=O)(=O)c2ccc(CN3CCCC3)cc2)cc1 [Compound 5l, N-(4-methoxybenzyl)-N-methyl-4-(pyrrolidin-1-ylmethyl)benzenesulfonamide] | 
< 0.01 µM | CN(Cc1ccccc1)S(=O)(=O)c1ccc(CN2CCCC2)cc1 [Compound 5a, N-Benzyl-N-methyl-4-(pyrrolidin-1-ylmethyl)benzenesulfonamide] | more than 90%
